Series [1] concerns the target T1, ATP-dependent translocase ABCB1 (Homo sapiens, UniProt P08183). Nature of the series: Reversal of Pgp-mediated DOX resistance in human SW620/AD300 cells assessed as potentiation of DOX-induced cytotoxicity by measuring inhibition of cell proliferation at 1 uM incubated for 48 hrs by SRB assay (reference value: 5.3 +/- 3 %). The format is cell-based.
For series [2], the target named is T1, ATP-dependent translocase ABCB1. In words: Reversal of Pgp-mediated DOX resistance in human SW620/AD300 cells assessed as potentiation of DOX-induced cytotoxicity by measuring change in DOX IC50 at 1 uM incubated for 48 hrs by SRB assay relative to DOX alone. The format is cell-based. The settings on record: sw620/ad300, 48 h.
A short description of series [3]: Cytotoxicity against human SW620/AD300 cells assessed as cell growth inhibition at 10 uM incubated for 48 hrs by SRB assay relative to control. The format is cell-based. The settings on record: read-out: GI. On the technique in general: Sulforhodamine B stains cellular protein and so reports cell mass.
The subject of series [4] is K562/A02. In words: Potentiation of DOX-induced anti tumor activity against human K562/A02 cells xenografted in BALB/c mouse assessed as tumor size at 3 mg/kg, iv administered every 2 days for 14 days measured during compound dosing by caliper method (reference value: 610 mm3). The series is classed as functional. The method, boiled down: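 Mice bearing subcutaneous ABCB1-overexpressing K562/A02 xenografts treated with DOX alone, modulator alone, or combinations (verapamil as comparator) for 14 days; tumor volume measured every two days.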
Background: A xenograft is tissue or cells of one species grown in another, often human tumour cells in immunodeficient mice.

T1 sequence (P08183 whole entry): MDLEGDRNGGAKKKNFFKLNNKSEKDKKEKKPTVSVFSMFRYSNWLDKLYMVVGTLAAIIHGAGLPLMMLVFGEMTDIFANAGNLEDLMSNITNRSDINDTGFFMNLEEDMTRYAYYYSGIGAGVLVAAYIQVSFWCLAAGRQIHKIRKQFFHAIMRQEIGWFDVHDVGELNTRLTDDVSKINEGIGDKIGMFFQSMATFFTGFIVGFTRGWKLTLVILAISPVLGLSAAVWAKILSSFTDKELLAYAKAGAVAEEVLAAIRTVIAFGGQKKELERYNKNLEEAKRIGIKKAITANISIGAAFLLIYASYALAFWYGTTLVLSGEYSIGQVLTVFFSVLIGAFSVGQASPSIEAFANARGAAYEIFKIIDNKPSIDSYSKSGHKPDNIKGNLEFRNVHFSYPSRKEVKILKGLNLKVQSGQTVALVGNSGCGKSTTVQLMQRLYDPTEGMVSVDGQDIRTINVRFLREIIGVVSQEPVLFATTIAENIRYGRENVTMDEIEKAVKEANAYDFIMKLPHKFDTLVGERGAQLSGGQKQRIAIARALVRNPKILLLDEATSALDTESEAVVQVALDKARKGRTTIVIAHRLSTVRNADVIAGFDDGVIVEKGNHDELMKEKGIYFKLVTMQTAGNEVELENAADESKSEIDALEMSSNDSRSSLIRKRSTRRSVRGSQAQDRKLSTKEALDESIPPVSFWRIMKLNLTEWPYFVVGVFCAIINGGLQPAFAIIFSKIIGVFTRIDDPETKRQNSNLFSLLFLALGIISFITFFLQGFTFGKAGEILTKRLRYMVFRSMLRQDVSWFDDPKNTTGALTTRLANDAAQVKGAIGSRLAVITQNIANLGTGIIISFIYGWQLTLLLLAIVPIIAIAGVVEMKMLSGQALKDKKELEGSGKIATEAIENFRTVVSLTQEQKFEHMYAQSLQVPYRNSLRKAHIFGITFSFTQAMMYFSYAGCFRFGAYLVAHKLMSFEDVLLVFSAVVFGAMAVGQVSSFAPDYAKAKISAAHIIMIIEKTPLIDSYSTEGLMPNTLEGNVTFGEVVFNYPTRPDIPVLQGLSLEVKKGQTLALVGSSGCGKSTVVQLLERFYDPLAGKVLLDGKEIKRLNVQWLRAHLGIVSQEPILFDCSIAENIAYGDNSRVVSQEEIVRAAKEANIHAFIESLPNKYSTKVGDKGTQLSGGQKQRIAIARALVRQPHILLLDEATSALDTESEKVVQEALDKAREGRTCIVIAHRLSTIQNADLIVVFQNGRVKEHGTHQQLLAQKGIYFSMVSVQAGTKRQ

Regarding `COc1cc2c(cc1OC)CN(C(=O)/C=C/c1ccc(Oc3ccc(-c4ccccn4)cc3)nc1)CC2`, in series [1], the inhibition at 1 µM turned out to be 26.7%.
Take `Cn1c(-c2ccccc2)c(/C=C/C(=O)Nc2nc3ccccc3s2)c2cccnc21`: in series [1], the inhibition at 1 µM worked out at 44.7%.
For `COc1cc2c(cc1OC)CN(CCc1ccc(NC(=O)/C=C/c3c(-c4ccccc4)n(C)c4ncccc34)cc1)CC2`, the inhibition at 1 µM in series [1] came out at 63%. Moreover, the “fold change (FC)” value in series [2] is on record as 40.72.
Take `COc1ccc(C(=O)NNC(=O)/C=C/c2c(-c3ccccc3)n(C)c3ncccc23)cc1OC`: the inhibition at 1 µM in series [1] amounted to 10.9%.
Consider `COc1cc2c(cc1OC)CN(CCc1ccc(NC(=O)C(c3c(-c4ccccc4)n(C)c4ccccc34)N3CCOCC3)cc1)CC2` (stereo not given), for which the inhibition at 1 µM in series [1] was 61.7%. The “fold change (FC)” value in series [2] amounted to 60.71. In addition, the inhibition at 48 h, 10 µM in series [3] turned out to be 42%.
Consider `COc1cc2c(cc1OC)CN(CCc1ccc(NC(=O)/C=C/c3ccc(Oc4cc(O)c(-c5ccccn5)c(O)c4)nc3)cc1)CC2`, for which the inhibition at 1 µM in series [1] came to 56.3%. Moreover, the “fold change (FC)” value in series [2] came out at 42.81.
On to `COc1cc2c(cc1OC)CN(C(=O)/C=C/c1c3n(c4ccccc14)C(c1cccs1)Oc1ccccc1-3)CC2` (stereo not given), for which, in series [1], the inhibition at 1 µM is 44.3%.
For `COc1cc2c(cc1OC)CN(CCc1ccc(NC(=O)C(O)c3c(-c4ccccc4)n(C)c4ccccc34)cc1)CC2` (stereo not given), the inhibition at 1 µM in series [1] worked out at 55.3%. The “fold change (FC)” value in series [2] amounted to 30.35.
Take `COc1ccc(-c2nnc(/C=C/c3c(-c4ccccc4)n(C)c4ncccc34)o2)cc1OC`: the inhibition at 1 µM in series [1] was determined as 15.1%.
Consider `COc1cc2c(cc1OC)CN(CCc1ccc(NC(=O)/C=C/c3ccc(Oc4c(I)cc(-c5ccccn5)cc4I)nc3)cc1)CC2`, for which the inhibition at 1 µM in series [1] is 53.2%. For the same compound, the “fold change (FC)” value in series [2] was 28.3.
`COc1cc2c(cc1OC)CN(CCc1ccc(NC(=O)/C=C/c3cccc(Oc4ccc(-c5ccccn5)cc4)n3)cc1)CC2`: the inhibition at 1 µM in series [1] was 60.2%. For the same compound, the “fold change (FC)” value in series [2] amounted to 33.73.
With `COc1cc2c(cc1OC)CN(C(=O)/C=C/c1c(-c3ccccc3)nc3ccccn13)CC2`, the inhibition at 1 µM in series [1] was 37.5%.
With `COc1cc2c(cc1OC)CN(CCc1ccc(NC(=O)/C=C/c3cc(-c4ccccn4)cc(C)c3Oc3ccccn3)cc1)CC2`, the inhibition at 1 µM in series [1] was 64%. The “fold change (FC)” value in series [2] turned out to be 60.71. Besides, in series [3], the inhibition at 48 h, 10 µM amounted to 17%.
On to `COc1cc2c(cc1OC)CN(CCc1ccc(NC(=O)/C=C/c3ccc(Oc4ccc(-c5ccccn5)cc4C)nc3)cc1)CC2`, for which the inhibition at 1 µM in series [1] is 55.1%. Moreover, in series [2], the “fold change (FC)” value is on record as 45.12.
Consider `COc1cc2c(cc1OC)CN(CCc1ccc(NC(=O)/C=C/c3ccc(Oc4ccc(-c5ccccn5)c(C#N)c4)nc3)cc1)CC2`, for which, in series [1], the inhibition at 1 µM is 58.3%. Besides, the “fold change (FC)” value in series [2] worked out at 54.74. In addition, the inhibition at 48 h, 10 µM in series [3] was 13.9%.
For the compound `COc1ccc(NC(=O)NC(=O)/C=C/c2c(-c3ccccc3)n(C)c3ncccc23)cc1OC`, in series [1], the inhibition at 1 µM was determined as 23.3%.
For `COc1ccc2c(C)c(CC(=O)Nc3ccc(CCN4CCc5cc(OC)c(OC)cc5C4)cc3)c(=O)oc2c1`, the inhibition at 1 µM in series [1] stood at 50.5%. In addition, the “fold change (FC)” value in series [2] is reported as 16.95.
For the compound `COc1ccc(CN2CC(c3c(-c4ccccc4)n(C)c4ncccc34)=CC2=O)cc1OC`, in series [1], the inhibition at 1 µM is 20.7%.
Consider `COc1cc2c(cc1OC)CN(CCc1ccc(NC(=O)/C=C/c3ccc(Oc4ccc(-c5ccccn5)cc4)nc3)cc1)CC2`, for which the inhibition at 1 µM in series [1] came out at 41.8%.
`COc1cc2c(cc1OC)CN(C(=O)/C=C/c1c3n(c4ncccc14)CCc1ccccc1-3)CC2`: the inhibition at 1 µM in series [1] turned out to be 45.4%.
Regarding `COc1cc2c(cc1OC)CN(C(=O)/C=C/c1c3n(c4ccccc14)C(C1CCCCC1)Oc1ccccc1-3)CC2` (stereo not given), the inhibition at 1 µM in series [1] amounted to 40.1%.
As for `Cn1c(-c2ccccc2)c(/C=C/C(=O)NN2C(=O)c3ccccc3C2=O)c2cccnc21`, the inhibition at 1 µM in series [1] is 18.9%.
Regarding `COc1cc2c(cc1OC)CN(CCc1ccc(NC(=O)/C=C/c3ccc(Oc4ccc(-c5ccccn5)cc4I)nc3)cc1)CC2`, the inhibition at 1 µM in series [1] came out at 59.2%. Besides, in series [2], the “fold change (FC)” value was 43.93.
In the case of `COc1cc2c(cc1OC)CN(C(=O)/C=C(\C)c1c(-c3ccccc3)n(C)c3ncccc13)CC2`, the inhibition at 1 µM in series [1] came out at 44%.
Take `COc1ccc(CCN(C)CCCC(C#N)(c2ccc(OC)c(OC)c2)C(C)C)cc1OC` (stereo not given): the inhibition at 1 µM in series [1] turned out to be 26.1%. Besides, in series [4], the Activity is given as 508 mm3.
With `COc1cc2c(cc1OC)CN(C(=O)CCc1c(-c3ccccc3)n(C)c3ncccc13)CC2`, in series [1], the inhibition at 1 µM turned out to be 17.7%.
In the case of `COc1cc2c(cc1OC)CN(CCc1ccc(NC(=O)/C=C/c3ccc(Oc4ccc(-c5cccnc5)cc4)nc3)cc1)CC2`, the inhibition at 1 µM in series [1] was determined as 62.6%. The “fold change (FC)” value in series [2] was 85.62. The inhibition at 48 h, 10 µM in series [3] was 13.9%.
Regarding `COc1cc2c(cc1OC)CN(CCc1ccc(NC(=O)c3ccc(Oc4ccc(-c5ccccn5)cc4)nc3)cc1)CC2`, the inhibition at 1 µM in series [1] came to 36.1%.
For the compound `COc1cc2c(cc1OC)CN(C(=O)/C=C/c1nc(-c3ccccn3)n(C)c1-c1ccccc1)CC2`, the inhibition at 1 µM in series [1] was found to be 28.2%.
With `COc1cc2c(cc1OC)CN(C(=O)/C=C/c1c3n(c4ncccc14)Cc1ccccc1-3)CC2`, in series [1], the inhibition at 1 µM was determined as 22.9%.
Same read-out and setting: in the case of `COc1cc2c(cc1OC)CN(C(=O)/C=C/c1c3n(c4ccccc14)C(c1ccccc1)Oc1ccccc1-3)CC2` (stereo not given) it was 41.4%.
In the case of `[2H]c1c([2H])c(-c2ccccn2)c([2H])c([2H])c1Oc1ccc(/C=C/C(=O)Nc2ccc(CCN3CCc4cc(OC)c(OC)cc4C3)cc2)cn1`, the inhibition at 1 µM in series [1] was 49.5%.
As to `COc1cc2c(cc1OC)CN(C(=O)/C=C(/c1c(-c3ccccc3)n(C)c3ncccc13)C(F)(F)F)CC2`, in series [1], the inhibition at 1 µM turned out to be 32.5%.
Still for that read-out and setting: in the case of `COc1cc2c(cc1OC)CN(C(=O)/C=C/c1c(-c3ccccc3)n(C)c3ncccc13)CC2` it was 40%; in that of `COc1cc2c(cc1OC)CN(C(=O)/C(F)=C/c1c(-c3ccccc3)n(C)c3ncccc13)CC2`, 12.2%.
`COc1cc2c(cc1OC)CN(S(=O)(=O)/C=C/c1c(-c3ccccc3)n(C)c3ncccc13)CC2`: in series [1], the inhibition at 1 µM is 37.9%.
Regarding `COc1cc2c(cc1OC)CN(CCc1ccc(NC(=O)/C=C/c3c(-c4ccccc4)oc4ccccc4c3=O)cc1)CC2`, the inhibition at 1 µM in series [1] worked out at 55.2%. In addition, the “fold change (FC)” value in series [2] is given as 24.55.
For `COc1cc2c(cc1OC)CN(S(=O)(=O)/C=C/c1c(-c3ccccc3)n(C)c3ccccc13)CC2`, the inhibition at 1 µM in series [1] came out at 25.4%.
Turning to `COc1cc2c(cc1OC)CN(CCc1ccc(NC(=O)/C=C/c3ccc(Oc4ccc(-c5ccccn5)c(C)c4)nc3)cc1)CC2`, the inhibition at 1 µM in series [1] worked out at 58.2%. In series [2], the “fold change (FC)” value is given as 68.14. Moreover, in series [3], the inhibition at 48 h, 10 µM was 17.1%.
As to `COc1cc2c(cc1OC)CN(CCc1ccc(NC(=O)/C=C/c3ccc(Oc4ccc(-c5ccccn5)c(O)c4)nc3)cc1)CC2`, the inhibition at 1 µM in series [1] was 56.4%. The “fold change (FC)” value in series [2] amounted to 40.72.
For the compound `Cn1c(-c2ccccc2)c(/C=C/C(=O)NN2Cc3ccccc3C2=O)c2cccnc21`, the inhibition at 1 µM in series [1] stood at 18.5%.
Turning to `COc1cc2c(cc1OC)CN(CCc1ccc(NC(=O)/C=C/c3ccc(Oc4ccc(-c5ccccn5)cc4Br)nc3)cc1)CC2`, the inhibition at 1 µM in series [1] stood at 60.1%. In addition, in series [2], the “fold change (FC)” value is recorded as 47.7.
As to `COc1cc2c(cc1OC)CN(CCc1ccc(NC(=O)C3CC3c3ccc(Oc4ccc(-c5ccccn5)cc4)nc3)cc1)CC2` (stereo not given), the inhibition at 1 µM in series [1] worked out at 59%. Moreover, the “fold change (FC)” value in series [2] is given as 43.93.
For `COc1cc2c(cc1OC)CN(CCc1ccc(NC(=O)/C=C/c3ccc(Oc4ccc(-c5ccccn5)c(F)c4)nc3)cc1)CC2`, in series [1], the inhibition at 1 µM turned out to be 49.8%.
In the case of `COc1cc2c(cc1OC)CN(CCc1ccc(NC(=O)/C=C/c3ccc(Oc4cccc(-c5ccccn5)c4)nc3)cc1)CC2`, the inhibition at 1 µM in series [1] was determined as 56.5%. Moreover, in series [2], the “fold change (FC)” value was 44.52.
Consider `COc1ccc(C(=O)NN2CC(c3c(-c4ccccc4)n(C)c4ncccc34)=CC2=O)cc1OC`, for which the inhibition at 1 µM in series [1] came to 14%.

The values are drawn from ChEMBL document CHEMBL4602721, “Discovery of Potent Inhibitors against P-Glycoprotein-Mediated Multidrug Resistance Aided by Late-Stage Functionalization of a 2-(4-(Pyridin-2-yl)phenoxy)pyridine Analogue” (J Med Chem, 2020).
